# Screening results from PubChem BioAssay.
# This is a sample that favours compounds with a hit; in the whole collection about 1.9% have one here.
# 697 NFkB inh = inhibitors of the PMA/ionomycin-induced NF-kB reporter in 697 B cells. 330,000 tested, 0.33% active. inhibition, % at 4 µM. 697 B-cell NF-kB luciferase reporter, 16 h; in the data active means inhibition above about 35%
# H9c2 TAG inh = triacylglycerol accumulation inhibition; 230,000 tested, 0.66% active; inhibition, % at 12.5 µM; AID 651582; H9c2 cells, Nile Red lipid (TAG) fluorescence; cells loaded with 200 µM oleic acid;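 active means pattern-corrected inhibition of lipid staining of at least 50% with the nuclear-stain viability signal not falling by more than 50%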;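 further: 0% = DMSO wells and 100% = triacsin C control wells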
# APP 5UTR inh = APP translation inhibition; 190,000 tested, 0.82% active; AID 1285; inhibition, % at 2 µM; SH-SY5Y APP 5'UTR-luciferase reporter, luminescence;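 active means inhibition above a set limit, derived from the sample mean plus 3 SD, cut at about 45% in these data; inconclusive means one replicate passes the limit while the other fails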
# Jurkat NFkB inh = inhibitors of the PMA/ionomycin-induced NF-kB reporter in Jurkat cells. PMA/ionomycin-induced NF-kB luciferase reporter, luminescence. inhibition, % at 4 µM. 330,000 tested, 0.53% active; in the data active means inhibition above about 50%
# aSyn UTR inh = MLPCN primary screen, SNCA 5' untranslated region; alpha-synuclein 5'UTR reporter, inhibitor activity; inhibition, % (tested at 7.5 µM); 300,000 tested, 0.82% active; AID 1813; in the data active means inhibition above about 60%; inconclusive means no clear call, values can overlap the other calls;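 further: H4 neuroglioblastoma cells stably carrying SNCA 5'UTR luciferase fusion; 0% = DMSO wells and 100% = positive control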
# Hep lipid drop = modulators of hepatic lipid droplet formation | 240,000 tested, 0.4% active | inhibition, % at 6.5 µM | AID 1656 | AML12 mouse hepatocytes, oleate lipid droplets, BODIPY imaging;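 active means lipid droplet intensity inhibited by at least 50%, with more than 500 cells counted; inconclusive means wells with under 300 cells, treated as cytotoxic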
#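 material = mouse AML12 hepatocyte cell line, fixed after treatment | also added = 100 µM oleic acid challenge | doses = compound at 6.5 µM only | schedule = overnight exposure | technique = Image-based BODIPY and DAPI two-channel analysis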
# An asterisk follows results filed as active; ? = inconclusive; / = no result given.
SMILES,697 NFkB inh,H9c2 TAG inh,APP 5UTR inh,Jurkat NFkB inh,aSyn UTR inh,Hep lipid drop
CC1CN(C2CCCCC2)C(=S)N(c2ccccc2)C1=O (stereo unspecified),/,-20.3,/,/,/,/
Cc1cc(C(C)(C)C)ccc1OCCN(C)C,20.6,/,-9.3,-2.1,12.3,/
COc1ccc(C2/C=C\CN(C(=O)Nc3ccc(C(F)(F)F)cc3)CC(=O)N2Cc2ccc(F)cc2)cc1 (stereo unspecified),-4.0,14.2,/,12.4,71.4*,25.0
CCC(=O)Nc1cccc(C(=O)/C=C/c2cc(Br)ccc2OC)c1,-47.2,10.0,75.0*,28.7,-125.2,-3.8
COCC(=O)Nc1ccc2c(c1)[C@@H]1C[C@H](CC(=O)OC)O[C@H](CO)[C@@H]1O2,/,-6.6,/,/,/,/
COc1ccc(-c2ccnc(-c3ccc(O)cc3)n2)cc1,-24.0,43.3,93.0*,38.9,-37.7,0.8
Cc1nc(Nc2ccccc2)sc1C(=O)c1ccccc1,-54.3,-7.1,/,-44.1,-67.8,0.1
c1ccc(N=Nc2ccc3cccccc2-3)cc1,-204.1,96.3*,/,-96.1,-259.0,/
COc1ccc2cc(/C=N/NC(=O)c3ccc(CN(c4cccc(Cl)c4Cl)S(C)(=O)=O)cc3)c(Cl)nc2c1,16.9,/,-13.2,27.6,66.9*,40.6
CCOc1ccc(C(=O)N/N=C(\c2ccccc2)c2ccccn2)cc1,14.0,-118.5,72.2*,26.7,45.6,/
CCN(CC)Cc1ccc(NC(=O)c2sc3cc(Cl)ccc3c2Cl)cc1,-25.7,-6.1,/,16.0,104.4*,32.7
COc1ccc(Nc2nc(Nc3ccc(OC)cc3)nc(-n3[nH]c(=O)c(C)c3C)n2)cc1,18.1,57.5*,34.4,18.7,-34.4,/
CCSc1nnc(-c2ccc(OC)cc2)o1,-98.0,-2.6,-87.4,-74.3,-185.9,5.4
Cc1ccc(Cn2c(O)c(N=NC(=S)Nc3ccccc3F)c3cc(S(=O)(=O)N4CCOCC4)ccc32)cc1,/,30.8,49.9*,/,66.2*,18.4
CCOC(=O)Cc1csc(N/N=C\c2ccc(N(C)C)cc2)n1,0.9,/,/,6.7,-6.8,-11.1
COc1cccc2c1OCC(C(=O)O)C2 (stereo unspecified),12.0,16.4,0.9,14.2,16.5,6.6
CCNC(=S)N1CCN(c2nc(-c3ccc(F)cc3)cs2)CC1,19.7,/,/,17.4,-37.7,-0.2
CCOC(=O)C1=C(C)C2C3C(=O)N(c4cc(C)ccc4C)C(=O)C3C1(C)C1C(=O)N(c3cc(C)ccc3C)C(=O)C21 (stereo unspecified),4.5,24.2,75.3*,-6.5,-28.4,-1.8
O=C(Nc1nc2ccccc2[nH]1)c1ccccc1F,6.0,/,1.4,26.7,108.4*,/
Cc1ccc(C)c(N2N=C(C(=O)OCc3nnc(-c4ccccc4)o3)CCC2=O)c1,9.0,-3.5,/,16.3,-1.6,/
Cc1nn(Cc2ccc(Cl)c(Cl)c2)c(C)c1NC(=O)c1cc(-c2ccc3c(c2)OCO3)on1,19.4,/,52.0*,25.0,66.3*,/
Cc1ccc(N=Cc2cc(Cl)cc(Cl)c2O)nc1,16.6,/,-1.0,2.9,-2.9,7.4
CCN(CC(=O)Nc1cc(Cl)ccc1C)C(=O)COc1cccc2c1OC(C)(C)C2,0.9,15.6,/,-8.5,17.8,-1.8
COc1cccc(C2CC(c3cccc(C)c3)n3ncnc3N2)c1 (stereo unspecified),2.9,1.5,8.0,-11.5,-2.2,-19.0
COc1cccc(C2NC(=S)NC(C)=C2C(=O)c2ccccc2)c1OC (stereo unspecified),-18.2,34.4,77.6*,28.6,16.3,-127.5
SMILES,697 NFkB inh,H9c2 TAG inh,APP 5UTR inh,Jurkat NFkB inh,aSyn UTR inh,Hep lipid drop
Cc1cccc2sc(NNC(=O)c3ccc(S(=O)(=O)N4CCc5ccccc5C4)cc3)nc12,-5.3,15.2,19.7,3.0,66.9*,-4.2
C/C(=N\NC(=O)CCCNc1ccc(C)cc1)c1ccccn1,12.2,6.3,31.3,-7.3,78.3*,-3.7
NC(=O)C1CCCN(C(=S)Nc2cccc3ccccc23)C1 (stereo unspecified),-53.2,/,-12.9,18.5,-90.5,-21.3
Cc1ccc(C(=O)Nc2ccc3ncccc3c2)cc1,-181.3,/,/,-24.5,84.1*,20.7
O=C(N/N=C/c1cccc2cccnc12)c1ccccc1O,-94.1,65.1*,/,49.5,-3.0,-9.5
CCC(=O)N1CCN(c2ccc(NC(=O)c3ccc([N+](=O)[O-])o3)cc2Cl)CC1,/,126.1,92.5*,/,77.4*,13.1
CCOc1cc2nc(-c3ccc(OC)c(OC)c3)nc(NCCCN3CCOCC3)c2cc1OC,31.4,56.0*,-1.9,-8.0,-64.8,25.9
CCOC(=O)c1c(NC(=O)c2ccco2)sc2c1CCCC2,-7.9,-23.0,-18.7,-0.4,-16.9,/
Cc1cccc(NS(=O)(=O)c2ccc(NC(=O)CN(c3cc([N+](=O)[O-])ccc3C)S(C)(=O)=O)cc2)c1,-27.3,/,10.7,18.8,101.0*,0.9
O=c1oc2ccccc2cc1-c1nc2ccccc2o1,-97.9,/,-151.8,-86.0,15.8,/
Cc1ccc(NC(=O)c2csc(-c3ccccc3)c2C)cc1,/,/,-215.5,/,/,/
Clc1nc2nc3n(c2nc1Cl)CCC3,19.3,/,/,11.3,11.6,24.1
COc1ccc(N2C(N)=NC(N)=NC2(C)C)cc1,/,-4.0,7.9,/,81.4*,/
CC(=O)c1ccc(OC(C)C)c(CC(C(N)=O)C(N)=O)c1,-33.2,11.1,46.0*,-16.6,-3.7,-2.4
O=C(O)c1ccc(N=Nc2c(O)[nH]c3ccc(Br)cc23)cc1,-194.7,/,/,-15.4,-188.3,-20.6
CC1=CC(C)(C)N2C(=O)C3(NCCc4c3[nH]c3ccccc43)c3cc(C)cc1c32 (stereo unspecified),8.2,67.5*,/,4.2,43.6,38.0
CCC[C@H](CN[C@@H](CNC)[C@H](C)CC)NCCc1cc(C(F)(F)F)cc(C(F)(F)F)c1,20.1,137.3,/,34.8,124.1*,14.1
COc1ccccc1/C=C/C(=O)OCC(=O)Nc1cc(C(F)(F)F)ccc1N1CCOCC1,/,/,61.2*,/,-1.2,-29.6
CC(C)n1c(SCC(=O)N2CCN(C)CC2)nc2c1c(=O)n(C)c(=O)n2C,-6.5,/,/,-6.6,5.9,8.1
Cn1c(SCC(=O)NCc2ccccc2)nnc1-c1ccc(NC(=O)CCc2ccccc2)cc1,12.3,14.6,9.4,19.5,14.1,9.0
Clc1nc(NC2CCCCC2)c2cn[nH]c2n1,/,-2.9,/,/,/,/
COCCCNC(=O)C[C@H]1C[C@H](C(=O)N2CCCCC2)[C@@]2(CCc3ccccc3)c3[nH]c4ccc(Cl)cc4c3CCN2C1=O,3.1,26.9,/,/,/,/
Cc1ccc(S(=O)c2ccc([N+](=O)[O-])c3nonc23)cc1 (stereo unspecified),/,-15.1,/,/,/,/
CCOC(=O)c1[nH]c(C)c(C(=O)N2CCc3ccccc32)c1C,-5.6,55.6*,96.1*,48.0,89.7*,/
COc1ccc2nc3cc(Cl)ccc3c(Nc3ccc(O)c(CN4CCN(C)CC4)c3)c2c1,/,54.4*,/,/,/,/
CCCCN(C(=O)c1cc2c(s1)CCC2)c1c(N)n(CCC)c(=O)[nH]c1=O,0.1,-9.6,/,0.7,/,/
